A selection: hits, their analogues and other compounds. The true share with any hit is near 2.3%.
MT1-MMP act inh: MT1-MMP (human) activation inhibition. AID 651647. hit rate 0.061% among 360,000. P50281. GFP/RFP ratio change, % at 20 µM. HT1080 RFP-PRO-GFP cells, GFP/RFP ratio fluorescence, overnight; percent of plate control window, DMSO zero;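 active means GFP/RFP ratio change of at least 30% with cell ATP level not reduced by more than half and red fluorescence within 50% of control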
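Material: RFP-PRO-GFP reporter HT1080 cells. Dosing: single-point 20 µM compound, 1% DMSO. Controls: DMSO and RFP-L50D-GFP cell wells. Timing: cells overnight before dosing, compound overnight, 37 °C, 5% CO2. Measure: GFP/RFP fluorescence ratio.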
ATG4B inh: ATG4B (human) cysteine protease inhibition. ATG4B cleavage of LC3-PLA2, NBD-HPC fluorescence, 1 h. hit rate 0.51% among 340,000. Q9Y4P1. inhibition, % at 8.33 µM. AID 504462; in the data active means inhibition above about 40%
Target sequence (Q9Y4P1 whole entry, looked up): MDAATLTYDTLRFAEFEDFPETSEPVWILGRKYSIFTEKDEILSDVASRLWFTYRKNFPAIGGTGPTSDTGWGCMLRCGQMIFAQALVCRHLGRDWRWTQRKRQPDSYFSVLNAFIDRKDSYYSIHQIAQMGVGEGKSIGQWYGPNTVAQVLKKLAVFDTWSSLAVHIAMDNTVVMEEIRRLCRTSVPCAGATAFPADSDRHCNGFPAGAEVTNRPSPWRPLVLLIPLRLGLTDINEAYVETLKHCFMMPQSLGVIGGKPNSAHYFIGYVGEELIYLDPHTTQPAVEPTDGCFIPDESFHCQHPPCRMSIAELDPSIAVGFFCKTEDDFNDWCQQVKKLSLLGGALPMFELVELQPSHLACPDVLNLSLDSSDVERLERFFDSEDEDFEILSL
MPTP block: blocks calcium-induced mitochondrial swelling; inhibition, % at 10 µM; hit rate 1.4% among 360,000; isolated mouse mitochondria, Ca2+ swelling absorbance, 30 min;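 active means inhibition of 50% or more, scaled per plate between neutral and stimulator controls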
SKN-1 inh: inhibitors of C. elegans SKN-1 | inhibition, % at 21.8 µM | hit rate 0.49% among 360,000 | AID 624304 | C. elegans VP596 Pgst-4::GFP/RFP ratio, acrylamide-induced, 24 h;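 active means interference check ratio from 0.5 to 1.5 plus GFP to RFP signal ratio inhibition reaching or exceeding a fixed threshold, cut at about 30% in these data, passing the limit was not always enough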
Rh123 counter: Rhodamine 123 counter-screen of mitochondrial pore hits. hit rate 78% among 5,000. isolated mitochondria, membrane potential, Rhodamine 123 fluorescence. shares compounds with MPTP block. inhibition, % at 10 µM; in the data active means inhibition above about 22%
MPTP swell DR: MPTP inhibition, dose response swelling confirmation; shares compounds with MPTP block; isolated mitochondria swelling, absorbance; hit rate 58% among 780; IC50, µM; in the data active means IC50 below about 20 µM
MPTP counter DR: active in counter-screen for permeability transition pore inhibitors; AID 651564; shares compounds with MPTP block; hit rate 49% among 780; isolated mitochondria counterscreen, fluorescence read-out; IC50, µM; in the data active means IC50 below about 80 µM
Each line names hits and unclear results; the compound was inactive in the other large screens (follow-up assays come after a bar, where shown).

O=C(NCc1ccco1)c1sc(=S)n2c1[nH]c(=O)c1ccccc12	MPTP block 89 | Rh123 counter 77
C(=N\n1c2ccccc2c2ccccc21)/c1ccccc1	none
O=[N+]([O-])c1ccc(N/N=C/C=C/c2ccco2)cc1	MPTP block 76 | Rh123 counter 70
Cn1nc(C(=O)Nc2ccc(Cl)cc2)cc1C(=O)Nc1ccc(Cl)cc1	none
CC(=O)CCS(=O)(=O)c1ccc(Oc2ccc(S(=O)(=O)CCC(C)=O)cc2)cc1	MPTP block 58 | Rh123 counter inactive | MPTP swell DR inactive | MPTP counter DR 59
O=C(Nc1ccc(Cc2ccncc2)cc1)c1cccc([N+](=O)[O-])c1	none
CCCCOc1ccc(Br)cc1CSC(=N)N	MPTP block 82.8 | Rh123 counter 108.0
CCOc1ccccc1CN1CCCC(C(=O)Nc2cccc(-n3cccn3)c2)C1 (stereo unspecified)	MPTP block 58 | Rh123 counter inactive | MPTP swell DR 6.8 | MPTP counter DR 18
O=C(Cn1nnc(-c2cc(C(F)(F)F)cc(C(F)(F)F)c2)n1)NNC(=S)Nc1ccc(Cl)cc1	MPTP block 84 | Rh123 counter 61
O=C(O)CCN1C(=O)/C(=C\c2ccc(-c3nc4ccccc4s3)o2)SC1=S	MPTP block 89 | Rh123 counter inactive
Cn1c(=O)c2c(nc(NCCc3ccccc3)n2Cc2ccc(F)cc2)n(C)c1=O	none
CC1=NN(c2ccc(Cl)cc2)C(=O)C1C(c1cccc(O)c1)c1c(C)[nH]n(-c2ccc(Cl)cc2)c1=O (stereo unspecified)	MPTP block 101 | Rh123 counter 20
CCCN(CC(=O)Nc1cc(Cl)cc(Cl)c1)CC(=O)Nc1ccc(F)c(F)c1F	MPTP block 57 | Rh123 counter 59
O=C(O)C1C2C=CC(C2)C1C(=O)NCc1ccc(Cl)c(Cl)c1 (stereo unspecified)	none
O=c1c(Sc2ccccc2)c(C(F)(F)F)[nH]n1-c1ccccc1	MPTP block 70 | Rh123 counter 89
COC(=O)CCC(=O)OC1(C)C(=O)C2=CN(Cc3ccc(OC)cc3)C(c3ccc(OC)cc3)=CC2=C(Br)C1=O (stereo unspecified)	none
Cn1c(=O)c2c(nc(NCc3ccco3)n2C/C=C/c2ccccc2)n(C)c1=O	MPTP block 88.6 | Rh123 counter 106.0
COc1ccc(OC(=O)c2cnn(-c3ccccc3)c2C)cc1	none
COc1ccc(NC(=O)Nc2ccon2)cc1OC	none
Cn1c(N)c(C(=O)COC(=O)/C=C/c2ccccc2)c(=O)n(C)c1=O	none
Cc1[nH]c2ccccc2c1N=Nc1cc(C(=O)O)cc(C(=O)O)c1	none
CCOC(=O)C1(Cc2cccc(OC)c2)CCN(Cc2ccc(C)s2)CC1	MPTP block 97 | Rh123 counter 85
S=C(Nc1ccccc1Cl)NC1CCN(Cc2ccccc2)CC1	none
O=C(NNc1nccc(C(F)(F)F)n1)Nc1cccc(Cl)c1	none
O=C(CCNc1ccc(Cc2ccncc2)cc1)c1ccc([N+](=O)[O-])cc1	MPTP block 75 | Rh123 counter 68
COc1ccc(/C=C/c2nc(-c3ccccc3O)n[nH]2)cc1	MPTP block 56 | Rh123 counter 46
O=C(CN1C(=O)/C(=C\c2ccco2)SC1=S)Nc1ccc(O)cc1C(=O)O	none
O=C(NCC1CCCCC1)C1CCCN(C(=O)NC2CCCCC2)C1 (stereo unspecified)	none
Cc1ccc(F)c(S(=O)(=O)NC(=O)C2(C)CCN2C(=O)Cc2cccc3ccccc23)c1 (stereo unspecified)	none (no result: ATG4B inh)
COc1ccc(C(CNCC(O)COc2c(C)ccc(C)c2C)N(C)C)cc1 (stereo unspecified)	none
Cc1ccc(Cl)cc1NC(=O)c1ccccc1OCC(=O)Nc1ccc(Cl)cc1	MPTP block 88 | Rh123 counter 93
Cc1ccc(C2C(C#N)=C(N)Oc3cc(N)ccc32)cc1 (stereo unspecified)	none
COc1ccc(CNC(=O)c2coc(=O)c3ccccc23)c(OC)c1	none
CCN1C[C@@H]2[C@@H]3C(=O)N(Cc4ccccc4)C(=O)[C@@H]3[C@](Cc3ccccc3)(C1=O)N2C(=O)c1ccc(Br)cc1	none
CCC1CCCCN1C(=O)c1cc(COc2ccc3ncccc3c2)on1 (stereo unspecified)	MPTP block 104 | Rh123 counter 81
CCCCCCCCCS(=O)(=O)N/N=C/c1cccc([N+](=O)[O-])c1	MPTP block 64 | Rh123 counter 61
CN1/C(=C/C(=O)COC(=O)CN2C(=O)C3CC=CCC3C2=O)C(C)(C)c2ccccc21 (stereo unspecified)	none
Cc1ccc(S(=O)(=O)N2CCOCC2)cc1NC(=O)Nc1ccc([N+](=O)[O-])cc1	MPTP block 100 | Rh123 counter 99
C/C(CC(=O)Nc1ccc(Cl)c(C(F)(F)F)c1)=N\NC(=O)c1ccccc1O	MPTP block 98 | Rh123 counter 70
Cc1cccc(NC(=O)C2C(c3ccccc3)C2(Cl)Cl)c1C (stereo unspecified)	MPTP block 71 | Rh123 counter 77
COc1ccc(Nc2ncnc3sc(-c4ccccc4)cc23)cc1	MPTP block 71 | Rh123 counter 61
CCCOc1ccc(S(=O)(=O)NNC(=O)c2cc3ccccc3o2)cc1	MPTP block 66 | Rh123 counter 31
CCC1CCc2sc(C(=O)NC3CCN(Cc4ccccc4)CC3)cc2C1 (stereo unspecified)	MPTP block 76 | Rh123 counter inactive | MPTP swell DR 11 | MPTP counter DR 27
O=C(O)COCC(=O)Nc1ccc(OCCc2ccccc2)cc1	none
COc1ccc2c(c1)c(C(C)=O)c(C)n2CCc1ccccc1	MPTP block 67 | Rh123 counter 76
CN(/N=C/c1cc(Cl)cc(Cl)c1O)C(=S)NC(C)(C)C	MPTP block 85 | Rh123 counter 75
COc1cccc(CN(C(=O)Cc2c[nH]c3ccccc23)C(C(=O)NC2CCCCC2)c2cccs2)c1 (stereo unspecified)	none
CCN(CC)CCn1c(=N)n(CCOc2ccccc2)c2ccccc21	MPTP block 77.5 | Rh123 counter inactive | MPTP swell DR inactive | MPTP counter DR 33
CCN1CCN(C(=O)c2cc(COc3ccc4ncccc4c3)on2)CC1	none
O=C(Nc1ccc([N+](=O)[O-])cc1)Nc1ccc2[nH]c(=O)[nH]c2c1	MPTP block 82 | Rh123 counter 71
CN(Cc1ccc(Br)cc1)CC(O)COc1cccc(Br)c1 (stereo unspecified)	MPTP block 60 | Rh123 counter inactive | MPTP swell DR inactive | MPTP counter DR 43
CCCCCn1c(N)c(-c2nc3ccccc3s2)c2c([N+](=O)[O-])nn(CC)c(=O)c21	MPTP block 97 | Rh123 counter inactive | MPTP swell DR 11 | MPTP counter DR <2.5
CCc1c(C)nc2ncnn2c1NCCc1ccc(Cl)cc1	MPTP block 90 | Rh123 counter 40

High-throughput results as filed in PubChem.
